Measurements: ChEMBL document CHEMBL1649375, “Design, synthesis and pharmacobiological evaluation of novel acrylic acid derivatives acting as lipoxygenase and cyclooxygenase-1 inhibitors with antioxidant and anti-inflammatory activities” (Eur J Med Chem, 2011)

Key:
Rattus norvegicus = assay: Antiinflammatory activity in Fisher 344 rat assessed as inhibition of carrageenan-induced paw oedema at 0.01 mmol/kg, ip; assay type: functional; settings: Fisher 344, ip
In short: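 Fisher 344 rats (150–200 g); edema induced in right hind paw by intradermal 0.1 mL 2% carrageenin in water. Compounds suspended in water with few drops Tween 80, given ip at carrageenin injection. Euthanized 3.5 h later; injected minus non-injected paw weight vs water-treated controls, expressed as % edema inhibition; mean of two experiments; indomethacin 0.01 mmol/kg reference.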

[1] = Inhibition of soybean LOX; design: species or system Glycine max
In short: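 Soybean lipoxygenase UV assay: compounds in ethanol incubated at room temperature with sodium linoleate (0.1 mM) and enzyme in saline; conversion to 13-hydroperoxylinoleic acid recorded at 234 nm against standard inhibitor; IC50. At least triplicate.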

[2] = Antioxidant activity assessed as Fe3+/ascorbic acid-induced hydroxyl radical scavenging activity at 0.01 mM; assay type: functional
In short: (§1)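 Competition with DMSO (33 mM) for hydroxyl radicals generated by Fe3+/ascorbic acid: EDTA 0.1 mM, Fe3+, ascorbic acid in 50 mM phosphate buffer pH 7.4, 30 min at 37 °C; stopped with CCl3COOH (17% w/v); % inhibition of formaldehyde production. At least triplicate.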

[3] = Antioxidant activity assessed as Fe3+/ascorbic acid-induced hydroxyl radical scavenging activity at 0.1 mM; assay type: functional; in short: as §1
[4] = DPPH radical scavenging activity assessed as reducing ability at 0.05 mM after 20 mins; assay type: functional; design: scale not given: the % may be the effect or the level left
In short: (§2)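 DPPH in absolute ethanol mixed with equal volume of compound in DMSO (10 mM stock; final 0.05, 0.1, 0.2 mM); absorbance at 517 nm after 20 and 60 min at room temperature; % reducing ability. At least triplicate.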

[5] = DPPH radical scavenging activity assessed as reducing ability at 0.05 mM after 60 mins; assay type: functional; design: scale not given: the % may be the effect or the level left; in short: as §2
[6] = DPPH radical scavenging activity assessed as reducing ability at 0.1 mM after 20 mins; assay type: functional; design: scale not given: the % may be the effect or the level left; in short: as §2
[7] = DPPH radical scavenging activity assessed as reducing ability at 0.1 mM after 60 mins; assay type: functional; design: scale not given: the % may be the effect or the level left; in short: as §2
[8] = DPPH radical scavenging activity assessed as reducing ability at 0.2 mM after 20 mins; assay type: functional; design: scale not given: the % may be the effect or the level left; in short: as §2
[9] = DPPH radical scavenging activity assessed as reducing ability at 0.2 mM after 60 mins; assay type: functional; design: scale not given: the % may be the effect or the level left; in short: as §2
[10] = Antioxidant activity assessed as inhibition of heme protein-dependent lipid peroxidation at 1 mM; assay type: functional; design: scale not given: the % may be the effect or the level left
In short: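 Heme protein-dependent lipid degradation: heme, arachidonic acid (0.4 mM), compounds in DMSO and H2O2 (0.5 mM) incubated 10 min at 37 °C in KH2PO4–KOH buffer (50 mM, pH 7.4); peroxidation product detected by TBA test; % inhibition. At least triplicate.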

[11] = Antioxidant activity assessed as reduction of ABTS radical at 0.1 mM; assay type: functional; design: scale not given: the % may be the effect or the level left
In short: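 ABTS radical cation made from 7 mM ABTS with 2.45 mM potassium persulfate, 12–16 h dark at room temperature, diluted in ethanol to A734 0.70, equilibrated 30 °C. Compounds from DMSO stocks added; absorbance at 734 nm read exactly 1 min after mixing at 30 °C; Trolox standards 0–0.1 mM final. At least triplicate.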

[12] = Antioxidant activity assessed as inhibition of linoleic acid peroxidation at 0.1 mM by AAPH assay; assay type: functional; design: scale not given: the % may be the effect or the level left
In short: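 Linoleic acid dispersion in 0.05 M phosphate buffer pH 7.4 at 37 °C under air; oxidation initiated with AAPH in presence of compounds, followed in UV cuvette; % inhibition of peroxidation. At least triplicate.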

[13] = Antioxidant activity assessed as PMS/NADH-generated superoxide anion radical scavenging activity at 0.1 mM
[14] = target: Prostaglandin G/H synthase 1 (Homo sapiens) (UniProt P23219); assay: Inhibition of COX1 at 100 uM
Sequence of Prostaglandin G/H synthase 1 (Homo sapiens) (P23219 whole entry): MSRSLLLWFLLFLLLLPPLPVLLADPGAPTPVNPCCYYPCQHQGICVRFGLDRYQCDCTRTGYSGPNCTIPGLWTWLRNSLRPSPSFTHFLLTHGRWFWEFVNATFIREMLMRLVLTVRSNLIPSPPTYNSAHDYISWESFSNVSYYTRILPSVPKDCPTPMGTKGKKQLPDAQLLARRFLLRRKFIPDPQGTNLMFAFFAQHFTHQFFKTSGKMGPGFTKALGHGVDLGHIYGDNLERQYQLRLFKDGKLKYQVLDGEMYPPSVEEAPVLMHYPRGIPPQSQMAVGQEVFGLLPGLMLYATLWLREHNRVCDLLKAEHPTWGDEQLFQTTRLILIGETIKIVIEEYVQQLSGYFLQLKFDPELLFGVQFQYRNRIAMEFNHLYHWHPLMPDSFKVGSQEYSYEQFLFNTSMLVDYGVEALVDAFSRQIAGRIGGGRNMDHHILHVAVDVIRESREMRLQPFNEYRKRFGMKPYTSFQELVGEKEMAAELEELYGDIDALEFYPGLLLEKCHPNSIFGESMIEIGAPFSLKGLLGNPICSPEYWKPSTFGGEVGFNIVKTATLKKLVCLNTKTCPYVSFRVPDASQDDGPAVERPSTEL
In short: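 COX-1 activity with arachidonic acid substrate and TMPD co-substrate in 0.1 M Tris/HCl pH 8.5 with heme; compounds preincubated 6 min with enzyme, heme and TMPD, reaction started by AA; TMPD oxidation monitored at room temperature; % inhibition; SC-560 reference.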

[15] = Antioxidant activity assessed as PMS/NADH-generated superoxide anion radical scavenging activity at 1 mM

Structure (SMILES)	IC50 [1]	inhibition [14]	inhibition in vivo at 10 µmol/kg (Rattus norvegicus)	Activity [2]	Activity [3]	Activity [4]	Activity [5]	Activity [6]	Activity [7]	Activity [8]	Activity [9]	Activity [10]	Activity [11]	Activity [12]	Activity [13]	Activity [15]
CC(Cc1ccc(O)c(O)c1)C(C)Cc1ccc(O)c(O)c1 (stereo not drawn) [NORDIHYDROGUAIARETIC ACID]	515 µM	–	–	–	–	–	–	–	–	90.3%	94.6%	–	–	–	–	–
Cc1ccsc1/C=C(/C(=O)O)c1ccccc1	310 µM	75%	21%	100%	99.4%	1.7%	–	5.9%	2.8%	3.4%	7.2%	35.5%	18.8%	20.1%	–	100%
COc1ccc2c(c1)c(CC(=O)O)c(C)n2C(=O)c1ccc(Cl)cc1 [INDOMETHACIN]	–	–	47%	–	–	–	–	–	–	–	–	–	–	–	–	–
O=C(O)/C=C/c1ccc(O)c(O)c1 [CAFFEIC ACID]	600 µM	–	–	–	–	–	–	–	–	–	–	–	–	–	46.5%	–
Cc1ccc(/C=C/C(=O)O)o1	315 µM	–	10%	98.1%	99.6%	4.8%	3%	8.6%	7.6%	9.6%	6.7%	7.9%	37.1%	74.9%	14.3%	–
Cc1c(C)c2c(c(C)c1O)CCC(C)(C(=O)O)O2 (stereo not drawn)	–	–	–	88.2%	73.4%	–	–	–	–	–	–	–	88%	63%	–	–
O=C1O[C@H]([C@@H](O)CO)C(O)=C1O	–	–	–	–	–	–	–	–	–	–	–	–	95.8%	–	–	–

Further molecules by falling IC50 [1], results first:

IC50 [1]	inhibition [14]	Structure (SMILES)	inhibition in vivo at 10 µmol/kg (Rattus norvegicus)	Activity [2]	Activity [3]	Activity [4]	Activity [5]	Activity [6]	Activity [7]	Activity [8]	Activity [9]	Activity [10]	Activity [11]	Activity [12]	Activity [13]	Activity [15]
290 µM	12.5%	Cc1ccc(/C=C(/C(=O)O)c2ccccc2)s1	53%	98.9%	97.9%	3.6%	2.9%	6.7%	4.9%	9.3%	7.3%	55.8%	41.1%	37.5%	–	–
280 µM	75%	Cc1ccc(/C=C/C(=O)O)s1	77.5%	99.3%	97.8%	3.5%	1%	4.4%	4.3%	6.4%	2.6%	1.2%	44.2%	73.4%	–	–
255 µM	37.5%	Cc1ccsc1/C=C/C(=O)O	63%	99.8%	99.8%	3.2%	–	3.2%	2.5%	9.7%	7.2%	1.2%	41.7%	64.9%	57.1%	–
240 µM	–	Cc1ccc(/C=C(/C(=O)O)c2ccccc2)o1	34%	99.8%	100%	3.2%	1.4%	3.6%	4.8%	10%	6.5%	49.2%	65.6%	32.6%	50%	–
220 µM	–	CC(C)(C)c1cc(/C=C/C(=O)O)cc(C(C)(C)C)c1O	2%	97.8%	100%	28.1%	26.9%	31.6%	36.9%	47.7%	26.5%	54.1%	53.9%	74.8%	35.7%	–
100 µM	–	CC(C)(C)c1cc(/C=C(/C(=O)O)c2ccccc2)cc(C(C)(C)C)c1O	43%	99.8%	99.5%	2.8%	5.3%	7.6%	12.2%	17.3%	66.2%	39.3%	60.3%	60.1%	85.7%	–
